Measurements gathered from unrelated publications.
Each line is one published result; the experiments were not run side by side.
CDK7: Cyclin-dependent kinase 7 (CDK7, Homo sapiens, UniProt P50613)

Structure (SMILES)	target	test	conditions	measurement	value
CNS(=O)(=O)c1ccc(Nc2ncc(C(F)(F)F)c(N3CCC[C@](C)(O)C3)n2)c(C)c1	CDK7	binding, competition with immobilised ligand	1 µM	remaining binding	83%
CC(C)S(=O)(=O)c1ccc2nccc(Nc3ccc4sc(C5CCCC5)nc4c3)c2c1	Cyclin-dependent kinase 7, with cyclin H (CDK7, Homo sapiens, UniProt P50613)	enzyme activity, inhibitor	1 µM	activity vs control	106%
C1=C/COCc2cc(ccc2OCCN2CCCC2)Nc2nccc(n2)-c2cccc(c2)COC/1	CDK7	binding	0.1 µM	remaining binding	21%
COc1ccc2oc(-c3ccc4nc(N)oc4c3)c/c(=N\c3ccccc3NC(=O)CCN)c2c1	CDK7	binding	1 µM	remaining binding	97%
CCCCC(=O)Nc1ccc(-c2ccc3ncn(CCC)c(=O)c3c2)cn1	CDK7	binding, competition with immobilised ligand	0.5 µM	remaining binding	83%
N#Cc1ccc(NC(=O)Nc2ccccc2)cc1	CDK7	cell-free assay, competition with immobilised ligand	25 µM	remaining binding	94%
CN1CCN(C(=O)c2ccc(NC(=O)Nc3ccc(N(C)c4ccnc(Nc5ccc(CS(C)(=O)=O)cc5)n4)cc3)cc2)CC1	CDK7	binding, competition with immobilised ligand	1 µM	remaining binding	61%
C=CC(=O)N1CCC[C@@H](n2nc(-c3ccc(Oc4ccccc4)cc3)c3c(N)ncnc32)C1	CDK7	enzyme activity, inhibitor	1 µM	inhibition	28%
C[C@]1(O)CCCN(c2nc(Nc3ccc(S(=O)(=O)N[C@H]4CC[C@H](CN5CCN(c6ccc(C7CCC(=O)NC7=O)cc6F)CC5)CC4)cc3Cl)ncc2C(F)(F)F)C1 (some centres unmarked)	CDK7	binding, competition with immobilised ligand	1 µM	remaining binding	100%
Cc1ccc(NC(=O)c2ccnc(C(F)(F)F)c2)cc1-c1cc(OCCO)nc(N2CCOCC2)c1	CDK7	binding, competition with immobilised ligand	1 µM	remaining binding	98%
C=CC(=O)N1CCC([C@@H]2CCNc3c(C(N)=O)c(-c4ccc(Oc5ccccc5)cc4)nn32)CC1	CDK7	enzyme activity, inhibitor	1 µM	inhibition	21%
